Data set [1] can be described thus: folding enthalpy; higher = less favourable; fluorescence melt of hairpins on a sequencing array, two-state fit. As to conditions: sodium 0.088 M. The method, boiled down: (§1)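 In 50 mM Na-HEPES pH 8.0 containing 25 mM NaCl, hairpins from the library on a sequenced MiSeq flow cell were imaged for Cy3 fluorescence at 2.5 °C steps up to 60 °C, with Cy3 and quencher oligos annealed. After normalisation to pre-quench Cy3 and to control constructs, two-state fits with bootstrapping gave melting temperature and folding enthalpy. Four replicates were combined by inverse-variance weighting, and fitted temperatures were shifted up by 9.35 °C to match UV melts.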

Data set [2] can be described thus: melting temperature; fluorescence melt of hairpins on a sequencing array, two-state fit, raised by 9.35 °C to match UV melts. The settings on record: sodium 0.088 M. In short, it runs like this:
as §1

For GGGGTCGGAAACGACTCC ((.((((....)))).)), the folding enthalpy in data set [1] was -144 kJ/mol. Further, in data set [2], the Tm came to 59.5 °C.

In the case of GGGGTCGGAAACGGCCTC (.((.((....)).)).), the folding enthalpy in data set [1] is -110 kJ/mol. Also, the Tm in data set [2] came to 51.5 °C.

Regarding GGGGTGCGAAAGCATCCC (((.(((....))).))), the folding enthalpy in data set [1] was -119 kJ/mol. Besides, the Tm in data set [2] amounted to 68.4 °C.

Take GGGGTGGGAAACCACTCC ((.((((....)))).)): the folding enthalpy in data set [1] is -147 kJ/mol. Further, in data set [2], the Tm is 54.6 °C.

As for GGGGTGGGAAACCATCCC (((.(((....))).))), the folding enthalpy in data set [1] was -175 kJ/mol. Moreover, in data set [2], the Tm is 56.6 °C.

GGGGTGGGAAACTACCCC (((((.(....).))))): the folding enthalpy in data set [1] is -195 kJ/mol. For the same sequence, the Tm in data set [2] came to 55.8 °C.

With GGGGTGTCGAAAGACCCC (((..(((....)))))), the folding enthalpy in data set [1] was -127 kJ/mol. Also, the Tm in data set [2] is 58.7 °C.

Regarding GGGGTTCGAAAGAAACCC (((.(((....))).))), in data set [1], the folding enthalpy is -173 kJ/mol. Also, the Tm in data set [2] came out at 59.5 °C.

With GGGGTTGGAAACAATCCC (((.(((....))).))), the folding enthalpy in data set [1] was -178 kJ/mol. Moreover, in data set [2], the Tm was determined as 52.5 °C.

As to GGGGTTGGAAACGACTCC ((.((.(....).)).)), the folding enthalpy in data set [1] was -96.6 kJ/mol. For the same sequence, the Tm in data set [2] is 41.6 °C.

As for GGGGTTGGAAACGATCCC (((.(.(....).).))), the folding enthalpy in data set [1] is -96.2 kJ/mol. Further, the Tm in data set [2] is 39.1 °C.

For the sequence GGGTAACGAAAGTTCCCC (((.(((....))).))), the folding enthalpy in data set [1] was -115 kJ/mol. Further, the Tm in data set [2] amounted to 50.6 °C.

For the sequence GGGTAAGGAAACTTATCC ((.((((....)))).)), the folding enthalpy in data set [1] is -122 kJ/mol. In data set [2], the Tm turned out to be 40.1 °C.

As to GGGTAAGGAAACTTGCCC (((.(((....))).))), the folding enthalpy in data set [1] is -153 kJ/mol. Besides, in data set [2], the Tm turned out to be 50.5 °C.

As for GGGTACCGAAAGGTCCC (((.(((....)))))), the folding enthalpy in data set [1] is -101 kJ/mol. For the same sequence, the Tm in data set [2] was 54.9 °C.

Consider GGGTACCGAAAGGTCCCC (((.(((....))).))), for which the folding enthalpy in data set [1] is -95.7 kJ/mol. For the same sequence, in data set [2], the Tm came out at 55.7 °C.

On to GGGTACGAAAGTAGTCCC ((((((....)))..))), for which, in data set [1], the folding enthalpy was -87 kJ/mol. The Tm in data set [2] turned out to be 36.4 °C.

Take GGGTACGAAAGTATACCC ((((((....)))..))): the folding enthalpy in data set [1] is -109 kJ/mol. The Tm in data set [2] turned out to be 43.9 °C.

As for GGGTACGAAAGTATTCCC ((((((....)))..))), the folding enthalpy in data set [1] is -85.2 kJ/mol. The Tm in data set [2] was determined as 35.5 °C.

Consider GGGTAGAAATACCC (((((....))))), for which the folding enthalpy in data set [1] is -96.5 kJ/mol. Further, the Tm in data set [2] stood at 47.9 °C.

For GGGTAGCCGAAAGGCCCC (((..(((....)))))), the folding enthalpy in data set [1] was -67.2 kJ/mol. In addition, in data set [2], the Tm came out at 54 °C.

For the sequence GGGTAGCGAAAGCTTCCC (((.(((....))).))), in data set [1], the folding enthalpy was -153 kJ/mol. Further, in data set [2], the Tm was 56.6 °C.

Take GGGTAGGGAAACCTGCCC (((.(((....))).))): the folding enthalpy in data set [1] was -188 kJ/mol. Also, in data set [2], the Tm was found to be 55.7 °C.

For GGGTATGGAAACATGCTC (.(.(((....))).).), the folding enthalpy in data set [1] was -96.7 kJ/mol. The Tm in data set [2] was 33.4 °C.

In the case of GGGTCACCGAAAGGTCCC (((..(((....)))))), the folding enthalpy in data set [1] was -71.4 kJ/mol. In addition, the Tm in data set [2] was 38.9 °C.

For GGGTCACGAAAGTGTCCC (((.(((....))).))), the folding enthalpy in data set [1] is -167 kJ/mol. For the same sequence, the Tm in data set [2] is 59.6 °C.

As to GGGTCAGGAAACTGGTCC ((..(((....)))..)), the folding enthalpy in data set [1] is -126 kJ/mol. The Tm in data set [2] worked out at 39.9 °C.

Turning to GGGTCCCGAAAGGGTCCC (((.(((....))).))), the folding enthalpy in data set [1] is -130 kJ/mol. Moreover, the Tm in data set [2] was found to be 64.9 °C.

Regarding GGGTCCGAAAGGAACCCC ((((((....)))..))), the folding enthalpy in data set [1] was -58.1 kJ/mol. For the same sequence, in data set [2], the Tm stood at 61.7 °C.

For the sequence GGGTCCGAAAGGAATCCC ((((((....)))..))), the folding enthalpy in data set [1] was -92.5 kJ/mol. Besides, in data set [2], the Tm was 46.7 °C.

GGGTCCGAAAGGACTCCC ((((((....)))..))): the folding enthalpy in data set [1] was -46.1 kJ/mol. The Tm in data set [2] was determined as 50.6 °C.

For GGGTCCGAAAGGAGGCCC ((((((....)))..))), the folding enthalpy in data set [1] is -78.3 kJ/mol. Besides, the Tm in data set [2] turned out to be 50.3 °C.

As to GGGTCCGGAAACGGGCTC (.(.(((....))).).), in data set [1], the folding enthalpy is -89 kJ/mol. The Tm in data set [2] came to 50.5 °C.

In the case of GGGTCGCCGAAAGGCCCC (((..(((....)))))), the folding enthalpy in data set [1] is -46.2 kJ/mol. Further, the Tm in data set [2] worked out at 46.4 °C.

As for GGGTCGCGAAAGCGTCCC (((.(((....))).))), in data set [1], the folding enthalpy was -121 kJ/mol. Further, in data set [2], the Tm was determined as 67.1 °C.

For GGGTCTCGAAAGAGTCCC (((.(((....))).))), the folding enthalpy in data set [1] is -155 kJ/mol. Besides, the Tm in data set [2] was 53.8 °C.

GGGTCTTCGAAAGAACCC (((..(((....)))))): in data set [1], the folding enthalpy was -122 kJ/mol. The Tm in data set [2] worked out at 40.6 °C.

The values are drawn from the array DNA melting data of Ke et al. (doi:10.1101/2024.01.08.574731).
